In brackets after ≈: the same amount, converted by molar mass. Activity calls are given as the source filed them. The rule behind the calls is not given here.
Key:
Format in all cases: functional
Rhodotorula glutinis [1] = assay: Antifungal activity against Rhodotorula glutinis NCIM 3168 assessed as zone of inhibition at 80 ug/well incubated for 48 to 72 hrs by agar well diffusion method; conditions: read-out: IZ
Method in brief: (§1)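 Fungi kept on potato dextrose agar slants and grown in potato dextrose broth. 500 microlitres of 48-72 h spore suspension swabbed onto Mueller Hinton agar. Compounds in DMSO loaded into 5 mm wells, with a DMSO vehicle plate and fluconazole/ravuconazole positive-control plate. Incubated 48-72 h at 30 C. Clear zone measured in mm, mean of five replicates.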

Escherichia coli = assay: Antibacterial activity against Escherichia coli NCIM 2574 assessed as zone of inhibition at 80 ug/well incubated for 24 to 48 hrs by agar well diffusion method; conditions: for zone of inhibition at 80 µg/disc: read-out: IZ
Method in brief: (§2)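 Strains from NCIM kept on nutrient agar slants at 4 C and grown overnight at 37 C in nutrient broth. 500 microlitres of 24-48 h culture swabbed onto nutrient agar. Compounds in DMSO loaded into 5 mm wells, with a DMSO vehicle plate and streptomycin reference. Incubated 24-48 h at 37 C. Zone of inhibition measured in mm and averaged over 4 replicates.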

Candida albicans [2] = assay: Antifungal activity against Candida albicans NCIM 3100 assessed as zone of inhibition at 80 ug/well incubated for 48 to 72 hrs by agar well diffusion method; conditions: read-out: IZ; method in brief: as §1
[3] = tested on: Staphylococcus epidermidis; assay: Antibacterial activity against Staphylococcus albus NCIM 2178 assessed as zone of inhibition at 80 ug/well incubated for 24 to 48 hrs by agar well diffusion method; conditions: for zone of inhibition at 80 µg/disc: read-out: IZ; method in brief: as §2
Aspergillus niger [4] = assay: Antifungal activity against Aspergillus niger NCIM 504 assessed as zone of inhibition at 80 ug/well incubated for 48 to 72 hrs by agar well diffusion method; conditions: for zone of inhibition at 80 µg/disc: read-out: IZ; method in brief: as §1
Proteus mirabilis = assay: Antibacterial activity against Proteus mirabilis NCIM 2388 assessed as zone of inhibition at 80 ug/well incubated for 24 to 48 hrs by agar well diffusion method; method in brief: as §2
Candida albicans [5] = assay: Antifungal activity against Candida albicans NCIM 3100 assessed as inhibition of fungal growth incubated for 48 to 72 hrs by broth microdilution susceptibility method
Method in brief: (§3)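 Tube micro-dilution in Sabouraud liquid medium. Stocks were made in DMSO and serially diluted twofold in broth to final […]. Tubes inoculated with organisms grown in potato dextrose broth and held 48-72 h at 30 C. MIC is the lowest concentration with no growth. DMSO and uninoculated-media controls were included, in triplicate.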

Aspergillus niger [6] = assay: Antifungal activity against Aspergillus niger NCIM 504 assessed as inhibition of fungal growth incubated for 48 to 72 hrs by broth microdilution susceptibility method; method in brief: as §3
Rhodotorula glutinis [7] = assay: Antifungal activity against Rhodotorula glutinis NCIM 3168 assessed as inhibition of fungal growth incubated for 48 to 72 hrs by broth microdilution susceptibility method; method in brief: as §3

Row | Structure (SMILES) | zone of inhibition at 80 µg/disc (Rhodotorula glutinis [1]) | inhibition zone (IZ) (Escherichia coli) | zone of inhibition at 80 µg/disc (Candida albicans [2]) | zone of inhibition at 80 µg/disc [3] | inhibition zone (IZ) (Aspergillus niger [4]) | inhibition zone (IZ) (Proteus mirabilis) | MIC (Candida albicans [5]) | MIC (Aspergillus niger [6]) | MIC (Rhodotorula glutinis [7]) | zone of inhibition at 80 µg/disc (Escherichia coli) | zone of inhibition at 80 µg/disc (Aspergillus niger [4]) | inhibition zone (IZ) [3]
1 | Cc1ccc(-c2nc(C)c(-c3nn(-c4ccccc4)cc3-c3cn(Cc4ccccc4)nn3)s2)cc1 | 18.4 mm | inactive | 15.8 mm | 11.2 mm | inactive | inactive | 125 µg/mL (≈ 256 µM) | 62.5 µg/mL (≈ 128 µM) | 125 µg/mL (≈ 256 µM) | – | – | –
2 | Cc1nc(-c2ccc(Cl)cc2)sc1-c1nn(-c2ccccc2)cc1-c1cn(Cc2ccc(Br)cc2)nn1 | 18.8 mm | – | 17.6 mm | 11.8 mm | – | inactive | 250 µg/mL (≈ 425 µM) | 62.5 µg/mL (≈ 106 µM) | 62.5 µg/mL (≈ 106 µM) | 11 mm | 12 mm | –
3 | Cc1ccc(Cn2cc(-c3cn(-c4ccccc4)nc3-c3sc(-c4ccc(Cl)cc4)nc3C)nn2)cc1 | 11.4 mm | – | 13.8 mm | 12 mm | – | inactive | 250 µg/mL (≈ 478 µM) | 125 µg/mL (≈ 239 µM) | 125 µg/mL (≈ 239 µM) | 12.4 mm | 11.4 mm | –
4 | Cc1ccc(-c2nc(C)c(-c3nn(-c4ccccc4)cc3-c3cn(Cc4ccc(Br)cc4)nn3)s2)cc1 | 18.8 mm | – | 14 mm | 12.2 mm | – | inactive | 125 µg/mL (≈ 220 µM) | 31.2 µg/mL (≈ 55.1 µM) | 62.5 µg/mL (≈ 110 µM) | 11 mm | 14.4 mm | –
5 | C[C@@H](c1nc(-c2ccc(C#N)cc2)cs1)[C@](O)(Cn1cncn1)c1ccc(F)cc1F [RAVUCONAZOLE] | 20.1 mm | inactive | 28.6 mm | – | – | inactive | 7.81 µg/mL (≈ 17.9 µM) | 31.2 µg/mL (≈ 71.4 µM) | 15.6 µg/mL (≈ 35.7 µM) | – | 20.2 mm | inactive
6 | Cc1nc(-c2ccc(Br)cc2)sc1-c1nn(-c2ccccc2)cc1-c1cn(Cc2ccc(F)cc2)nn1 | 11.7 mm | – | 12 mm | 12 mm | – | inactive | 125 µg/mL (≈ 219 µM) | 62.5 µg/mL (≈ 109 µM) | 62.5 µg/mL (≈ 109 µM) | 11.8 mm | 17 mm | –
7 | Cc1nc(-c2ccc(F)cc2)sc1-c1nn(-c2ccccc2)cc1-c1cn(Cc2ccc(Cl)cc2)nn1 | 14.5 mm | inactive | 10.4 mm | 11.8 mm | – | inactive | inactive | 31.2 µg/mL (≈ 59.3 µM) | 125 µg/mL (≈ 237 µM) | – | 13.5 mm | –
8 | OC(Cn1cncn1)(Cn1cncn1)c1ccc(F)cc1F [FLUCONAZOLE] | 25.3 mm | inactive | 20.2 mm | – | – | inactive | 7.81 µg/mL (≈ 25.5 µM) | 7.81 µg/mL (≈ 25.5 µM) | 7.81 µg/mL (≈ 25.5 µM) | – | 18.4 mm | inactive
9 | Cc1nc(-c2ccc(Cl)cc2)sc1-c1nn(-c2ccccc2)cc1-c1cn(Cc2ccccc2)nn1 | 15.2 mm | – | 15.2 mm | 11 mm | – | inactive | 500 µg/mL (≈ 982 µM) | 31.2 µg/mL (≈ 61.4 µM) | 125 µg/mL (≈ 246 µM) | 12.8 mm | 12.3 mm | –
